Test results from the M2OR odorant receptor database.

Tests used:
Conditions in all cases: stereoisomer not certain
UniProt A2ATE5 = biological target: T1, UniProt A2ATE5
T1 sequence (whole entry): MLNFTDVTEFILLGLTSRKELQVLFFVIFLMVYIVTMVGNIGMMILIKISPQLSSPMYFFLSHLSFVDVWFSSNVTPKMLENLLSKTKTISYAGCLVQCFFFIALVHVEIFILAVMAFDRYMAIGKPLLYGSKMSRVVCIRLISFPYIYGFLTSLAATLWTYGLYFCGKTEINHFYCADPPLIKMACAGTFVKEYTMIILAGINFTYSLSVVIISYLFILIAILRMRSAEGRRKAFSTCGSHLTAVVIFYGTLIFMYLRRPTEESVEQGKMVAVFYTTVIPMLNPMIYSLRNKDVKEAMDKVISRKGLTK
Outline: (§1)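 Values were gathered from published papers (main text and supplementary material), with extra details requested from the original authors when needed, and checked for typos and inconsistencies. Each receptor–molecule pair is called responsive (active) if the original authors judged the measured signal statistically different from baseline, and non-responsive (inactive) otherwise. Assay methods varied by source, often transient mammalian cell-line luciferase assays. Recorded details include cell line, G-protein, co-transfected protein and tags.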

UniProt A2AVA9 = biological target: UniProt A2AVA9
Outline: as §1

UniProt A2AVB0 = biological target: T2, UniProt A2AVB0
T2 sequence (whole entry): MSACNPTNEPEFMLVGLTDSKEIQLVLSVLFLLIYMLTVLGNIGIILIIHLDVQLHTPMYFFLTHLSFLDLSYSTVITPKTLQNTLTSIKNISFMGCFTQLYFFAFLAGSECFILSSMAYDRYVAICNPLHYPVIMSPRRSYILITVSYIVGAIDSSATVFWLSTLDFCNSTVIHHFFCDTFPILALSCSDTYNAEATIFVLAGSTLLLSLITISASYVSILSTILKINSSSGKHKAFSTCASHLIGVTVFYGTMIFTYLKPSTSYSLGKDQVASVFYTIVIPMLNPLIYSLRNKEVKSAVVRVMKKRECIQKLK
Outline: as §1

UniProt A2AVB5 = biological target: T3, UniProt A2AVB5
T3 sequence (whole entry): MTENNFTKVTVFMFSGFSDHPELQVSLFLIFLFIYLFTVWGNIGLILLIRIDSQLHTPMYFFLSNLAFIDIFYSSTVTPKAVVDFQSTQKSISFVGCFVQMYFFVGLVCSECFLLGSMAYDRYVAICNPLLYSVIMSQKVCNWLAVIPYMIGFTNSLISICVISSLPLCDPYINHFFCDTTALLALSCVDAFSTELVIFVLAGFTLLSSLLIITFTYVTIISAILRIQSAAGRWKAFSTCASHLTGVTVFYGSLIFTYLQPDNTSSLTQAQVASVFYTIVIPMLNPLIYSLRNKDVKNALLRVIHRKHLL
Outline: as §1

UniProt A2AVC3 = biological target: UniProt A2AVC3
Outline: as §1

UniProt B2RVX8 = biological target: T4, UniProt B2RVX8
T4 sequence (whole entry): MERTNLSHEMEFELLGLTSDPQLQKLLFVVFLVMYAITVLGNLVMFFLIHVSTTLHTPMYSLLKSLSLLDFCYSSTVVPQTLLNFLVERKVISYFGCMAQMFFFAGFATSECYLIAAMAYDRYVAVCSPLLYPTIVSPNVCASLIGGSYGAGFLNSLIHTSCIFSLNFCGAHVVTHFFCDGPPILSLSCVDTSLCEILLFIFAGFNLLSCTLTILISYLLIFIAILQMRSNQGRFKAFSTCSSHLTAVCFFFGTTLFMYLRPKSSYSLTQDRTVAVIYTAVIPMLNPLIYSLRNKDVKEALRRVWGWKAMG
Outline: as §1

UniProt E9PVX1 = biological target: T5, UniProt E9PVX1
T5 sequence (whole entry): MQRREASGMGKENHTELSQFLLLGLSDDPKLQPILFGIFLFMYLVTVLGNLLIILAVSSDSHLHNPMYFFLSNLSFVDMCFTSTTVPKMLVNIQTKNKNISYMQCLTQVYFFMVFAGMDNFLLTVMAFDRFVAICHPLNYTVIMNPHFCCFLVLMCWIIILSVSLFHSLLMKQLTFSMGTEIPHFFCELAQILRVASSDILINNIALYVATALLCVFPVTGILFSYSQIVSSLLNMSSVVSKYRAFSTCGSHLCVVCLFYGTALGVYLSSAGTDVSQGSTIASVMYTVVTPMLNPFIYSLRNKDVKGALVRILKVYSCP
Outline: as §1

UniProt E9PXH6 = biological target: UniProt E9PXH6
Outline: as §1

UniProt E9PZ66 = biological target: T6, UniProt E9PZ66
T6 sequence (whole entry): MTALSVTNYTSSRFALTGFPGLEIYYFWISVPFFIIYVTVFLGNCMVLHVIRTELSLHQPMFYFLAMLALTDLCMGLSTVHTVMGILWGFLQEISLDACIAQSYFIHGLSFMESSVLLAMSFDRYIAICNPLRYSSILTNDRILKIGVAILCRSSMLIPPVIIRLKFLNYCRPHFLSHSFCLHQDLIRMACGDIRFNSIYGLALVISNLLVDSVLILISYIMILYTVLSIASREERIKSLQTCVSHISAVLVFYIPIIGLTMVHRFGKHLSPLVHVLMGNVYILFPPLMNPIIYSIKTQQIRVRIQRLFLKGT
Outline: as §1

UniProt E9Q4X7 = biological target: T7, UniProt E9Q4X7
T7 sequence (whole entry): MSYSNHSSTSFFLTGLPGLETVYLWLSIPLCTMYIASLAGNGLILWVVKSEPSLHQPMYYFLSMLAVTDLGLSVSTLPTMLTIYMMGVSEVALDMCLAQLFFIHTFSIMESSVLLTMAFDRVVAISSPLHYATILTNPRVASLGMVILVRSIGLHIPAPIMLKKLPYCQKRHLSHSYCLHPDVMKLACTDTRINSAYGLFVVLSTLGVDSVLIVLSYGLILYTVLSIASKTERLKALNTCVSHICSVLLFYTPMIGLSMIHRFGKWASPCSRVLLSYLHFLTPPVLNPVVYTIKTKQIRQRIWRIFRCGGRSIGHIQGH
Outline: as §1

UniProt E9Q546 = biological target: T8, UniProt E9Q546
T8 sequence (whole entry): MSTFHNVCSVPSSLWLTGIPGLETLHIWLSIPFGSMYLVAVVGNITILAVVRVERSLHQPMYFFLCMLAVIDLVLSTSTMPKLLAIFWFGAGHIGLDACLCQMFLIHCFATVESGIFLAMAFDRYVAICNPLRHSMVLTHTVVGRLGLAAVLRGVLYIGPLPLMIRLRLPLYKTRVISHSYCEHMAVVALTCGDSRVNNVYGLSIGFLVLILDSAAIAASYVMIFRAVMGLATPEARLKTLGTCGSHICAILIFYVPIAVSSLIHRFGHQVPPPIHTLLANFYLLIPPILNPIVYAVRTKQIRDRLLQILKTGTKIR
Outline: as §1

UniProt E9Q6Z7 = biological target: T9, UniProt E9Q6Z7
T9 sequence (whole entry): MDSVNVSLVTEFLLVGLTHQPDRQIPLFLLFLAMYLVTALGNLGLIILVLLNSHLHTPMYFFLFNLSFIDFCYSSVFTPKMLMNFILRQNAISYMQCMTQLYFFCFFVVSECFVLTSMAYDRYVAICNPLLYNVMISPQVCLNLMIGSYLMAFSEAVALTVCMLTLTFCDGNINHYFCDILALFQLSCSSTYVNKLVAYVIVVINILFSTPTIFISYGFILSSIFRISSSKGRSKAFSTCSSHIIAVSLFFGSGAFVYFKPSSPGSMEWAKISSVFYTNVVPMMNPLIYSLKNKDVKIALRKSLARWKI
Outline: as §1

UniProt E9Q891 = biological target: UniProt E9Q891
Outline: as §1

UniProt K7N5T5 = biological target: UniProt K7N5T5
Outline: as §1

UniProt K7N609 = biological target: T10, UniProt K7N609
T10 sequence (whole entry): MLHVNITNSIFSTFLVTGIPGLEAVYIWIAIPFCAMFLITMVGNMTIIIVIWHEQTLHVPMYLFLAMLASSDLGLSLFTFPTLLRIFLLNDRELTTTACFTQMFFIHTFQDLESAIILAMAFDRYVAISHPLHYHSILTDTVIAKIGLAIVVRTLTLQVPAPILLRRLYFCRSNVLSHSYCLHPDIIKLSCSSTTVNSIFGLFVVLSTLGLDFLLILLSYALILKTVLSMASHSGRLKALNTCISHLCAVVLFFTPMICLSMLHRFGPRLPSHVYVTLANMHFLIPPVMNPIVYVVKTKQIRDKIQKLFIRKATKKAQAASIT
Outline: as §1

Measured: odorant receptor agonist call

UniProt E9PXH6, sequence (E9PXH6 as listed by the source): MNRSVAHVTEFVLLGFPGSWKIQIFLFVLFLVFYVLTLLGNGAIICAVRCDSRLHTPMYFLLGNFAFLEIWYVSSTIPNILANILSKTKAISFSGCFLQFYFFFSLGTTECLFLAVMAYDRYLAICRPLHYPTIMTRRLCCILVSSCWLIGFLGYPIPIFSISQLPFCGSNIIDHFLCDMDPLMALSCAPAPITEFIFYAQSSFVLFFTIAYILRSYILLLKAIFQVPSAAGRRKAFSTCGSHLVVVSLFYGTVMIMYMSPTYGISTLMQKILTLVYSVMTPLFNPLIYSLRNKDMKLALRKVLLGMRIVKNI
UniProt A2AVA9, sequence (A2AVA9 as listed by the source): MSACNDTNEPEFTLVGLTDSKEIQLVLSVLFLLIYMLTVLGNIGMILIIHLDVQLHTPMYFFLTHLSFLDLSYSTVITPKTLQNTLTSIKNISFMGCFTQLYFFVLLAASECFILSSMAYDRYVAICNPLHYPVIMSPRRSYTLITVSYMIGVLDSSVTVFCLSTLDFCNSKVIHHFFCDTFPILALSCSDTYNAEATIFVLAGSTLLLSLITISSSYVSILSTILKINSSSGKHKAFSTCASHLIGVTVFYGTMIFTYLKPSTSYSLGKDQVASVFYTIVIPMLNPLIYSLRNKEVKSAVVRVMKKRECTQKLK
UniProt A2AVC3, sequence (A2AVC3 as listed by the source): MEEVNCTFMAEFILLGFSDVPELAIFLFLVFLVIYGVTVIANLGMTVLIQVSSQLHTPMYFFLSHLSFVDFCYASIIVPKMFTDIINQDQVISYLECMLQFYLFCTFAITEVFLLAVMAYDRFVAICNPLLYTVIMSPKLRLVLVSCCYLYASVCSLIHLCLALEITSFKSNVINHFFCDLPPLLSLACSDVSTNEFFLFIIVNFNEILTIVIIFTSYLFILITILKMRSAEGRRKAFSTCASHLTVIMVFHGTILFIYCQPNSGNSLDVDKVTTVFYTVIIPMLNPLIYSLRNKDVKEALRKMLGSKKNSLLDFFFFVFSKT
UniProt K7N5T5, sequence (K7N5T5 as listed by the source): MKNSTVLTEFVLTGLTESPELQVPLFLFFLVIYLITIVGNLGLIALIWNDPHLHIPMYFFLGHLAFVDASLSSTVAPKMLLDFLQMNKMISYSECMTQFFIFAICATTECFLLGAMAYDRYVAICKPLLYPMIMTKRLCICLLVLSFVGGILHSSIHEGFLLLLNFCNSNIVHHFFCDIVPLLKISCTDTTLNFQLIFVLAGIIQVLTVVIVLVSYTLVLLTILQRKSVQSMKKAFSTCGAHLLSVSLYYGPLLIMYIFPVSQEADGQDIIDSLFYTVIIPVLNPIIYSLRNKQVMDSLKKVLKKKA
UniProt E9Q891, sequence (E9Q891 as listed by the source): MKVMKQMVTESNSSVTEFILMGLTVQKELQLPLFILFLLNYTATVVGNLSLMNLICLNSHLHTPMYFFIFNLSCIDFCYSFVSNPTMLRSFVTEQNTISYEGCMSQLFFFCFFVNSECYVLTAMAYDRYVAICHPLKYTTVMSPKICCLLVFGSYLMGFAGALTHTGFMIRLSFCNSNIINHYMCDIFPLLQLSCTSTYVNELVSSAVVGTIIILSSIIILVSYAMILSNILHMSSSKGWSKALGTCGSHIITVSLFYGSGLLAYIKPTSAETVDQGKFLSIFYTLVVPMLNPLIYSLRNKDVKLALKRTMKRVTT

O=C1CCOc2ccccc21
active: UniProt A2AVA9 | UniProt A2AVB5 | UniProt E9PXH6 | UniProt E9Q891
inactive: UniProt A2ATE5 | UniProt A2AVB0 | UniProt A2AVC3 | UniProt B2RVX8 | UniProt E9PVX1 | UniProt E9PZ66 | UniProt E9Q4X7 | UniProt E9Q546 | UniProt E9Q6Z7 | UniProt K7N5T5 | UniProt K7N609

CC(=O)OCc1ccccc1
inactive: UniProt A2ATE5 | UniProt A2AVB0 | UniProt A2AVB5 | UniProt B2RVX8 | UniProt E9PVX1 | UniProt E9PZ66 | UniProt E9Q4X7 | UniProt E9Q546 | UniProt E9Q6Z7 | UniProt K7N609

CCCCCCC(C)=O
inactive: UniProt A2ATE5 | UniProt A2AVB0 | UniProt A2AVB5 | UniProt B2RVX8 | UniProt E9PVX1 | UniProt E9PZ66 | UniProt E9Q4X7 | UniProt E9Q546 | UniProt E9Q6Z7 | UniProt K7N609

O=C(c1ccccc1)c1ccccc1
inactive: UniProt A2ATE5 | UniProt A2AVB0 | UniProt A2AVB5 | UniProt B2RVX8 | UniProt E9PVX1 | UniProt E9PZ66 | UniProt E9Q4X7 | UniProt E9Q546 | UniProt E9Q6Z7 | UniProt K7N609

CC(C)=CCCC(C)CCO (stereo not given)
inactive: UniProt A2ATE5 | UniProt A2AVB0 | UniProt A2AVB5 | UniProt B2RVX8 | UniProt E9PVX1 | UniProt E9PZ66 | UniProt E9Q4X7 | UniProt E9Q546 | UniProt E9Q6Z7 | UniProt K7N609
